ChEMBL document CHEMBL3739266, “Synthesis and pharmacological evaluation of some new fluorine containing hydroxypyrazolines as potential anticancer and antioxidant agents” (Eur J Med Chem, 2015)
Converted amounts (≈) assume the structure as drawn.

What was measured:
[1] = Antioxidant activity assessed as DPPH free radical scavenging activity after 30 mins by spectrophotometric assay; format: physicochemical
How it was run: (§1)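 Test samples at 25, 50 and 100 μg/mL in methanol, 1 mL added to 4 mL of 0.004% (w/v) methanolic DPPH. Scavenging expressed as percent inhibition relative to a control with all reagents except test compound. Ascorbic acid served as reference antioxidant.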

[2] = Antioxidant activity assessed as DPPH free radical scavenging activity at 50 ug/ml after 30 mins by spectrophotometric assay; format: physicochemical; details: 0.5 h; how it was run: as §1
[3] = Antioxidant activity assessed as DPPH free radical scavenging activity at 25 ug/ml after 30 mins by spectrophotometric assay; format: physicochemical; details: 0.5 h; how it was run: as §1
[4] = Antioxidant activity assessed as DPPH free radical scavenging activity at 100 ug/ml after 30 mins by spectrophotometric assay; format: physicochemical; details: 0.5 h; how it was run: as §1
MDA-MB-231 = test: Cytotoxicity against human MDA-MB-231 cells assessed as growth inhibition after 48 hrs by MTT assay; format: functional, cell-based; details: MDA-MB-231, 48 h
How it was run: (§2)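 MTT colorimetric assay in 96-well plates. Cells exposed to compounds for 48 h, then tetrazolium reduction to formazan was read as absorbance. IC50 taken from plotted dose–response curves. Values are mean ± SD of three independent experiments. Doxorubicin served as positive control.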

Vero = test: Cytotoxicity against African green monkey Vero cells assessed as growth inhibition after 48 hrs by MTT assay; format: cell-based; details: Chlorocebus sabaeus; how it was run: as §2

Row | IC50 [1] | inhibition (INH) [2] | inhibition (INH) [3] | inhibition (INH) [4] | SMILES | IC50 (MDA-MB-231) | IC50 (Vero)
1 | 15.17 µg/mL (≈ 86.1 µM) | 83.52% | 82.39% | 87.22% | O=C1O[C@H]([C@@H](O)CO)C(O)=C1O [ASCORBIC ACID] | – | –
2 | – | – | – | – | COc1cccc2c1C(=O)c1c(O)c3c(c(O)c1C2=O)C[C@@](O)(C(=O)CO)C[C@@H]3O[C@H]1C[C@H](N)[C@H](O)[C@H](C)O1 [DOXORUBICIN] | 910 nM | > 100000 nM
